Measured values taken from ChEMBL document CHEMBL5058577, “EUbOPEN Chemogenomics Library 2 (Multiplex)” (2022).

Test system: HEK-293T
Experiment: Multiplex assay against HEK293T
Assay type: toxicity, cell-based
Details: human
Outline: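 Per cents of healthy-nucleus cells form the tubulin, mitochondrial-mass and membrane-permeability phenotype values. Live cells were stained at seeding with Hoechst33342, BioTracker Green Microtubule Cytoskeleton Dye, MitoTracker Red and Annexin V Alexa Fluor 680. After compound addition they were imaged on a CQ1 microscope at 37°C and 5% CO2, and CellPathfinder machine-learning gating split them into Hoechst high-intensity objects or normal cells, normal cells into healthy, pyknosed or fragmented nuclei, and pyknosed cells into mitotic or apoptotic.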

[1] = 12 h, 1 µM, compound concentration 1 uM, replicate 1
[2] = 12 h, 1 µM, compound concentration 1 uM, replicate 2
[3] = 12 h, 10 µM, compound concentration 10 uM, replicate 1
[4] = 12 h, 10 µM, compound concentration 10 uM, replicate 2
[5] = 24 h, 1 µM, compound concentration 1 uM, replicate 1
[6] = 24 h, 1 µM, compound concentration 1 uM, replicate 2
[7] = 24 h, 10 µM, compound concentration 10 uM, replicate 1
[8] = 24 h, 10 µM, compound concentration 10 uM, replicate 2
[9] = 48 h, 1 µM, compound concentration 1 uM, replicate 1
[10] = 48 h, 1 µM, compound concentration 1 uM, replicate 2
[11] = 48 h, 10 µM, compound concentration 10 uM, replicate 1
[12] = 48 h, 10 µM, compound concentration 10 uM, replicate 2

## CN(C)C/C=C/C(=O)Nc1ccc(C(=O)N2CCCC(Nc3ncc(Cl)c(-c4c[nH]c5ccccc45)n3)C2)cc1 (stereo not given)
[1]
  Population Apoptotic (%): 46%
  Population Fragmented Nuclei (%): 8%
  Population Healthy Nuclei (%): 55%
  Population Hoechst High Intensity Objects (%): 30%
  Population Membrane Permeable-Phenotype (%): 0%
  Population Mitochondria Different-Phenotype (%): 87%
  Population Mitotic Cells (%): 53%
  Population Normal (%): 69%
  Population Pyknosed Nuclei (%): 35%
  Population Tubulin-Different-Phenotype (%): 69%
  Total Cell Count: 227
[2]
  Population Apoptotic (%): 63%
  Population Fragmented Nuclei (%): 6%
  Population Healthy Nuclei (%): 64%
  Population Hoechst High Intensity Objects (%): 23%
  Population Mitochondria Different-Phenotype (%): 89%
  Population Mitotic Cells (%): 36%
  Population Normal (%): 76%
  Population Pyknosed Nuclei (%): 29%
  Population Tubulin-Different-Phenotype (%): 70%
  Total Cell Count: 231
[3]
  Population Apoptotic (%): 62%
  Population Fragmented Nuclei (%): 12%
  Population Healthy Nuclei (%): 57%
  Population Hoechst High Intensity Objects (%): 35%
  Population Membrane Permeable-Phenotype (%): 0%
  Population Mitochondria Different-Phenotype (%): 95%
  Population Mitotic Cells (%): 37%
  Population Normal (%): 64%
  Population Pyknosed Nuclei (%): 30%
  Population Tubulin-Different-Phenotype (%): 79%
  Total Cell Count: 269
[4]
  Population Apoptotic (%): 77%
  Population Fragmented Nuclei (%): 7%
  Population Healthy Nuclei (%): 64%
  Population Hoechst High Intensity Objects (%): 29%
  Population Mitotic Cells (%): 22%
  Population Normal (%): 70%
  Population Pyknosed Nuclei (%): 28%
  Population Tubulin-Different-Phenotype (%): 81%
  Total Cell Count: 181
[5]
  Population Apoptotic (%): 72%
  Population Fragmented Nuclei (%): 15%
  Population Healthy Nuclei (%): 62%
  Population Hoechst High Intensity Objects (%): 27%
  Population Membrane Permeable-Phenotype (%): 0%
  Population Mitochondria Different-Phenotype (%): 85%
  Population Mitotic Cells (%): 27%
  Population Normal (%): 72%
  Population Pyknosed Nuclei (%): 22%
  Population Tubulin-Different-Phenotype (%): 74%
  Total Cell Count: 222
[6]
  Population Apoptotic (%): 74%
  Population Fragmented Nuclei (%): 9%
  Population Healthy Nuclei (%): 67%
  Population Hoechst High Intensity Objects (%): 26%
  Population Mitochondria Different-Phenotype (%): 89%
  Population Mitotic Cells (%): 25%
  Population Normal (%): 73%
  Population Pyknosed Nuclei (%): 23%
  Population Tubulin-Different-Phenotype (%): 70%
  Total Cell Count: 207
[7]
  Population Apoptotic (%): 74%
  Population Fragmented Nuclei (%): 19%
  Population Healthy Nuclei (%): 55%
  Population Hoechst High Intensity Objects (%): 49%
  Population Membrane Permeable-Phenotype (%): 0%
  Population Mitochondria Different-Phenotype (%): 96%
  Population Mitotic Cells (%): 25%
  Population Normal (%): 50%
  Population Pyknosed Nuclei (%): 24%
  Population Tubulin-Different-Phenotype (%): 52%
  Total Cell Count: 314
[8]
  Population Apoptotic (%): 88%
  Population Fragmented Nuclei (%): 10%
  Population Healthy Nuclei (%): 68%
  Population Hoechst High Intensity Objects (%): 34%
  Population Mitochondria Different-Phenotype (%): 98%
  Population Mitotic Cells (%): 11%
  Population Normal (%): 65%
  Population Pyknosed Nuclei (%): 20%
  Population Tubulin-Different-Phenotype (%): 77%
  Total Cell Count: 197
[9]
  Population Apoptotic (%): 67%
  Population Fragmented Nuclei (%): 16%
  Population Healthy Nuclei (%): 59%
  Population Hoechst High Intensity Objects (%): 30%
  Population Membrane Permeable-Phenotype (%): 0%
  Population Mitochondria Different-Phenotype (%): 79%
  Population Mitotic Cells (%): 32%
  Population Normal (%): 69%
  Population Pyknosed Nuclei (%): 23%
  Population Tubulin-Different-Phenotype (%): 71%
  Total Cell Count: 239
[10]
  Population Apoptotic (%): 81%
  Population Fragmented Nuclei (%): 6%
  Population Healthy Nuclei (%): 65%
  Population Hoechst High Intensity Objects (%): 26%
  Population Mitochondria Different-Phenotype (%): 95%
  Population Mitotic Cells (%): 18%
  Population Normal (%): 73%
  Population Pyknosed Nuclei (%): 27%
  Population Tubulin-Different-Phenotype (%): 74%
  Total Cell Count: 184
[11]
  Population Apoptotic (%): 55%
  Population Fragmented Nuclei (%): 62%
  Population Healthy Nuclei (%): 14%
  Population Hoechst High Intensity Objects (%): 67%
  Population Membrane Permeable-Phenotype (%): 0%
  Population Mitochondria Different-Phenotype (%): 100%
  Population Mitotic Cells (%): 44%
  Population Normal (%): 32%
  Population Pyknosed Nuclei (%): 23%
  Population Tubulin-Different-Phenotype (%): 23%
  Total Cell Count: 361
[12]
  Population Apoptotic (%): 80%
  Population Fragmented Nuclei (%): 47%
  Population Healthy Nuclei (%): 30%
  Population Hoechst High Intensity Objects (%): 58%
  Population Mitochondria Different-Phenotype (%): 94%
  Population Mitotic Cells (%): 20%
  Population Normal (%): 41%
  Population Pyknosed Nuclei (%): 21%
  Population Tubulin-Different-Phenotype (%): 57%
  Total Cell Count: 277
